Reference: the EternaBench riboswitch data

Test system: MS2 coat protein
Experiment: apparent Kd, MS2 coat protein; higher = weaker binding; RNA-MaP array; FMN 200 µM where present
Method in brief: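 On Illumina sequencing-chip clusters, designs were transcribed by stalled E. coli RNA polymerase and titrated with SNAP-549-labelled MS2 coat protein (0.7 or 1.5 nM, doubling to 3 µM), without and then with constant ligand, in 100 mM Tris-HCl pH 7.5, 80 mM KCl, 4 mM MgCl2, BSA, DTT, yeast tRNA and Tween-20. Apparent Kd is the median of filtered per-cluster curve fits to green signal normalised to red-channel RNA signal and control-cluster median Fmax.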

[1] = designed as: OFF switch for flavin mononucleotide, no ligand
[2] = ligand present: flavin mononucleotide, designed as: OFF switch for flavin mononucleotide
[3] = designed as: ON switch for flavin mononucleotide, no ligand
[4] = ligand present: flavin mononucleotide, designed as: ON switch for flavin mononucleotide

Sequence | apparent Kd [1] | apparent Kd [2] | apparent Kd [3] | apparent Kd [4]
GGUGGACAUGAGGAUCACCCAUGUGAGGAUAUCGGCUAUCUUAUCGCUGUCGGUUGCUCGAGAAGGCACAUUGU | 76.7 nM | 195 nM |  | 
ACGUGACAUGAGGAUCACCCAUGUGAGGAUAUCUGGAUAAUUUUUAUUUUAGAUAUCCAGAGAAGGCACAUGUU | 206 nM | 173 nM |  | 
GGAGGAGGAGUGAGGAUAUGGUGGUGGAAACACCACCAGAAGGCACAUGAGGAUCACCCAUGUGAAGAAGAGAA | 18.9 nM | 24.9 nM |  | 
AAAAAACAUGAGGAUCACCCAUGUCUUCGGACAUGAGGAUAUGUACAGACUUCGGUCUGUACAGAAGGCAUGUCUU |  |  | 97.2 nM | 22.8 nM
UCAACCGGCGCCGGUUGAACAUGAGGAUCACCCAUGUACUCCAGAAGGCCGCCCAAGAACGGAGUGGAGGAUAUGGAAGUUCUC |  |  | 47.2 nM | 30.1 nM
CCACGGCACUCGUUGGUACGGGCAGAGGAUAUCGACAUGAGGAUCACCCAUGUGGAUGUAUAUGUCGAGAAGGCUGAUUCGUCU | 44 nM | 197 nM |  | 
GGGUACAUCGGAGGAUAUCAUGUAAAUACAUGAGGAUCACCCAUGUCGAUGGAGACAUCGGAGAUUGAGAAGGCCGAUGUAUCG |  |  | 157 nM | 9.09 nM
CUCCGGCGUGUAGGAUAUGGAUCCGAUUAGGAUCCAGAAGGACAUGAGGAUCACCCAUGUACAUGUAAACAGUCAUCACCGGAA | 7.61 nM | 18.8 nM |  | 
GUGUGAAUAGGAGGAUAUAUACAACAUGAGGAUCACCCAUGUACCCGUGUAGUAGAAGGUUUGUUUUUAUAUAAUAUUAUAUUU |  |  | 26.8 nM | 21.6 nM
GCCAUCGCAUGAGGAUAUGGUCACGUUUCGUGACCAGAAGGCAUGUCAAUAGACAUGAGGAUCACCCAUGUAGUUAAGAUGGCA |  |  | 680 nM | 59.8 nM
GCAGACGUAGUGAGGAUAUGCUCUACCUCGGUAGAGCAGAAGGCACAUGAGGAUCACCCAUGUGGUUCCUCUGC | 19.1 nM | 80.9 nM |  | 
AACGGGUGGGUAGGAUAUGGCUAUGUCUCAUUGCUAGAAGGACCAGCUGCUACAUGAGGAUCACCCAUGUCGUAGUGCAUCCAG |  |  | 88.2 nM | 13 nM
UUCCUCACUUCUUUGACUCACAUGAGGAUCACCCAUGUAAUAUAGGAUAUGCAUUUUAUUUCUUUGCAGAAGGAUAUUAGUUUU | 44.8 nM | 141 nM |  | 
ACAUACAUUCGAGGAUAUCGGUGAUUAAUAAUACGAGAAGGCGAUUUAAGAUAUAAAAUUUUAGACAUGAGGAUCACCCAUGUA |  |  | 27.9 nM | 23.9 nM
AUGGACGUCGUAGGAUAUGUAGGAUAUUCCUACAUGAGGAUCACCCAUGUUGACAUGGAAGAAGGACAGAAGGACGAUGUCCAU |  |  | 199 nM | 4.47 nM
AAUUAGUAAGAAUCACAUGAGGAUCACCCAUGUUUACGGAUGCAGGAUAUGUGGGAUAUUACUUAACAGAAGGGCAAUAACUUU |  |  | 104 nM | 44.2 nM
GAGGAUUUUUAGCUGACAUGAGGAUCACCCAUGUCUUGACCCAGAAGGGCGUGGGAUUCCCAACCGCAGGAUAUGGAUAGUCGG |  |  | 64.8 nM | 35.7 nM
UAAGUAUGUUGAGGAUAUUAUGUUUGGUGAGAUGACAUGAGGAUCACCCAUGUGUUAUCAGUUCUUAAGAAGGCAACAUACUUA |  |  | 25.7 nM | 17.8 nM

Sequence | apparent Kd [1] | apparent Kd [2] | apparent Kd [3] | apparent Kd [4]
AAUAUACAUGAGGAUCACCCAUGUUAGGUGGGACUAGGAUAUCAGAGUACAUUAUGAACAUGAGAAGGAGUCUCAG |  |  | 66.2 nM | 24.2 nM
AAUUUCAGAUGAGGAUAUUGACAUGAGGAUCACCCAUGUAUUUGGGAAUGUUUACUGAAUUCUUACAAGAAGGUAUACGAACUU | 237 nM | 164 nM |  | 
UUUUUUGUUGUGAGGAUAUCGUAGUUAUUUUGUUACGAGAAGGCACAUGAGGAUCACCCAUGUUUUUUGAUGUU | 23.8 nM | 82.6 nM |  | 
GAAGAAAAGGCAGGAUAUCAGAAACACAUGAUAAGGAGAUGCAACAUGAGGAUCACCCAUGUAAAUGAGAAGGGCCGCCCUUCC | 35.6 nM | 62.1 nM |  | 
UUUUAACAUGAGGAUCACCCAUGUGAGGAUAUCGAAAUUUAUAUUAAUAUUAAUUUAUCGAGAAGGCACAUUUU | 107 nM | 133 nM |  | 
GCCAGCUCGUGAGGAUAUACAACACUGCUUCGGCAGUGUAUUAAGAUCACAUGAGGAUCACCCAUGUAGAAGGCACGAGCUGAU | 13.8 nM | 261 nM |  | 
ACAUGCGGAUGAGGAUAUUCAUUUAUGAGGAUAGAAGAAGGCAUACAUGAGGAUCACCCAUGUAUACGCAUGAGGAUCCCUUAC | 39.1 nM | 41 nM |  | 
AAAAAGUCAGGAUAUACGAAAAAAAAAAAAAAAAAAAAAAAGUAGAAGGGACAUGAGGAUCACCCAUGUGAAAA | 74.7 nM | 39.3 nM |  | 
GGAUGAUAAAUAGGAUAUUAAUUGUAAUUAGGUUAAGAAGGAUUAAUGAUUUAAACGACCAGUUACAUGAGGAUCACCCAUGUU |  |  | 177 nM | 161 nM
AAGAAAGAAACGCAGGAUAUGCAAAACAAAACAUGAGGAUCACCCAUGUCUUACUUACAAACAAAGCAGAAGGGCGAAAGAAAGAA |  |  | 20.1 nM | 13.2 nM
GUAGCUAUCGGAGGAUAUUCAUGAAACAUGAGGAUCACCCAUGUUAAAUUGGGAGAAGGCCGAUAGCUACAAGAGCGAAAGCUC |  |  | 7.5 nM | 5.32 nM
UGGUACUACGGAGGAUAUCAUGUAGAUACAUGAGGAUCACCCAUGUCGUACGAGAGUACGGAGAUUGAGAAGGCCGUAGUACCU |  |  | 30.5 nM | 15.1 nM
GAUGGCGUCCAAGGAUAUCCUGACCGUUAACAUGAGGAUCACCCAUGUUGCCUAAAGGCGGCAUAGGAGAAGGUGGUACUCUGA |  |  | 111 nM | 155 nM
AACAGCUCGUCAGGAUAUAUUUACUUAUAUUGUAUUUAUGUACAUGAGGAUCACCCAUGUUGUUAGUAGAAGGGACGAGCUGAA | 7.42 nM | 7.32 nM |  | 
UGUUUUCAUGUAGGAUAUGCUUGUCGUAGAUACGCAGAAGGACAUGAGGAUCACCCAUGUUAAUGCUACAGAUUUUAGUUUCUU | 19.5 nM | 102 nM |  | 
UAUUAGUAAGGAUAUCUCGUCAUGGAGGAAACUCCAUGACGAGAGAAGGUACAUGAGGAUCACCCAUGUCUAUU | 16.1 nM | 18.3 nM |  | 
AAGCCUACAAUGGUGUAAUGUACAUGAGGAUCACCCAUGUACAGAAGGUGGAAUGUAAAAGGUGCCAAGGAUAUGUAUGCGGGU | 12.6 nM | 16.4 nM |  | 
AGUCGGAGCAGAGGAUAUACAUGAGGAUCACCCAUGUAAAUGGAAGAAGACUGGAAACAGUCAAUGUAGAAGGCUGCUCCGACA | 121 nM | 625 nM |  | 
